# Only some compounds are listed: those with a hit (about 2.2% of all), similar ones and a draw of the others.
# FLuc inh counter: Photinus pyralis luciferase inhibition counter-screen. P08659. inhibition, % at 10 µM. ATPLite firefly luciferase biochemical luminescence, 10 min. 200,000 tested, 1.5% active;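 active means inhibition above about 50% when tested at 10 µM, limit read from the data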
# Target sequence (P08659 whole entry, looked up): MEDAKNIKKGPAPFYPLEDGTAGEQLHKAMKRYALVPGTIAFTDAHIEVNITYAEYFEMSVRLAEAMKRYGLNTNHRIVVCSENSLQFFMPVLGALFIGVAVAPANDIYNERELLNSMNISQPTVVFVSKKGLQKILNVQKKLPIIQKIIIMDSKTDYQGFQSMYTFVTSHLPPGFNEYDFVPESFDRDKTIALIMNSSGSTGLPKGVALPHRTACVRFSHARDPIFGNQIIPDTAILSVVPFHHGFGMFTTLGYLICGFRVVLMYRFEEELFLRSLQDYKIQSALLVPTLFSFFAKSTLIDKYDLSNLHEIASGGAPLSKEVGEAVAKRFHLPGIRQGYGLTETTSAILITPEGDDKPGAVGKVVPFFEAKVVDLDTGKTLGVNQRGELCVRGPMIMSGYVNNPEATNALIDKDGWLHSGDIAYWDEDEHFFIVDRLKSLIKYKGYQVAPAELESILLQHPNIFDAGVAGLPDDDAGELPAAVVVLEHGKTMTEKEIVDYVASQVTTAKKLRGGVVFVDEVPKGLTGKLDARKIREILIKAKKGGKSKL
# FLuc act counter: firefly luciferase counter-screen for stimulation assays; activation factor at 10 µM; AID 1027; ATPlite luciferase biochemical, luminescence, 10 min; 0 = ATP-free wells, 1 = DMSO control; P08659; 200,000 tested, under 10 active;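 active means luciferase activation factor, scaled between plate controls, of at least 2 with compound at 10 µM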
#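 System: luciferase plus luciferin reagent, cell-free; medium: PBS as buffer for the ATP substrate; dosing: test compounds dosed from 2 mM stocks in 100% DMSO; timing: 10 min post-reagent at room temperature; measured by: luminescence measurement of luciferase light output; evaluation: luciferase activation, seen as luminescence increase over controls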
# STAT3 blocker: reduces IL-6 driven STAT3 reporter signal. U3A cells, IL-6 STAT3-luciferase reporter, luminescence; host cell line lacks STAT1. inhibition, % at 5.5 µM. 190,000 tested, 0.89% active. AID 862;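 active means inhibition above the mean inhibition across all screened compounds plus 3 SD, cut at about 44% in these data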;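 further: 0% = DMSO only wells and 100% = 100 µM nifuroxazide control wells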
# HSP90 inh: blocks HSP90-mediated luciferase refolding in reticulocyte lysate. Rabbit reticulocyte lysate, luciferase refolding luminescence, 3 h. inhibition, % at 5.6 µM. 290,000 tested, 0.91% active;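 active means inhibition above the screen-wide mean plus 3 SD, computed separately per campaign, cut at about 16% in these data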;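 further: 0% = DMSO wells and 100% = 60 µM geldanamycin wells; inhibitors lower the luminescence because luciferase stays unfolded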
# PPC-1+TRAIL kill: compounds killing PPC-1 cancer cells with TRAIL present (potentiator screen, no TRAIL-free arm); PPC-1 cells + TRAIL, ATPLite viability luminescence; 220,000 tested, 0.41% active; AID 1443; cell killing (% activity), % at 4 µM or 5 µM;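 active means cell killing above 50% in the first pass at 4 µM, then a duplicate retest at 5 µM averaging 50% or more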;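 further: plate controls were cells with TRAIL plus DMSO for no effect and medium-only wells lacking cells for full effect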
# C8 TRAIL sens: caspase-8 TRAIL sensitization. NB7+C8 cells + TRAIL, ATPlite viability luminescence. 360,000 tested, 1% active. inhibition (viability loss, TRAIL sensitization), % at 10 µM;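 active means compounds causing at least 50% loss of cell viability in the single-dose screen, relative to plate controls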
# An asterisk follows results filed as active; nt = no result shown.
SMILES,FLuc inh counter,FLuc act counter,STAT3 blocker,HSP90 inh,PPC-1+TRAIL kill,C8 TRAIL sens
COc1ccc2nc3cc(Cl)ccc3c(Nc3ccc(O)c(CN4CCN(C)CC4)c3)c2c1,nt,nt,nt,nt,nt,74.0*
N/C(=N\OC(=O)c1ccccc1)c1cccnc1,91.5*,0.1,11.9,2.9,5.1,2.3
COc1cc(OC)cc(C(=O)Nc2cccc(-c3ccc(N4CCOCC4)nn3)c2)c1,nt,nt,nt,nt,nt,45.9
CC(/C=C1\SC(=O)N(CCCC(=O)O)C1=O)=C\c1ccccc1,9.6,0.9,83.7*,37.3*,22.6,12.2
CCOC1=C2[C@@H](CN(S(=O)(=O)c3ccccc3C)[C@H]2c2ccc(Cl)cc2)[C@H]2C(=O)NC(=O)[C@H]2C1,nt,nt,nt,nt,nt,-4.5
Clc1ccc(CN2CCc3c([nH]c4ccccc34)C2)cc1Cl,nt,nt,nt,1.9,nt,53.8*
Cn1c(COc2ccccc2)nnc1SCC(=O)NCc1ccccc1,-4.2,1,-4.9,-2.4,10.3,-4.3
Nc1nc(CCl)nc(Nc2ccccc2)n1,7.1,0.9,8.7,2.9,24.4,9.0
Cc1occc1C(=O)O/N=C(\N)c1ccc(Cl)cc1,nt,nt,nt,-6.9,24.5,87.0*
COc1cc(C(=O)Nc2nc3ccccc3[nH]2)ccc1OC(F)F,nt,nt,nt,-1.4,-8.5,47.5*
CCCCCC(=O)N1C[C@H](n2cc(COC(=O)c3ccccc3)nn2)[C@@H](O)C[C@@H]1c1ccc(Cl)cc1,nt,nt,nt,nt,nt,57.5*
Cc1ccn2c(c1)nc(=S)n2C(=O)c1ccco1,93.6*,0.1,1.0,-3.0,71.4*,nt
CC(C)Oc1cccc(C(=O)Nc2ccc(N3CCN(S(C)(=O)=O)CC3)cc2)c1,-3.5,1,3.0,5.1,20.0,11.9
Cc1ccccc1C(=O)N/N=C/c1ccccn1,54.3*,0.5,-1.3,-0.8,24.3,38.0
O=C(C=Cc1ccccc1)c1cccs1,nt,nt,nt,nt,nt,1.1
CCN(CC)S(=O)(=O)c1cc(C(=O)Nc2ccccc2C(=O)O)ccc1OC,59.3*,0.4,11.8,0.5,21.3,22.0
CC(=O)c1ccc(NC(=O)CN2C(=O)/C(=C/C=C/c3ccccc3)SC2=S)cc1,1.1,1,-3.6,4.1,1.1,-3.6
COc1cccc(C(=O)Nc2ccc(NC(=O)C3CCCCC3)nc2)c1,nt,nt,nt,-1.7,nt,-6.1
CN(C)c1ccc(/C=C/c2cc[n+](C)cc2)cc1,-0.7,1,18.0,2.0,9.1,9.4
COc1ccc(/C=C/C(=O)c2ccc([N+](=O)[O-])o2)cc1,nt,nt,nt,nt,nt,51.2*
O=C(Nc1ccc(OC(=O)c2ccco2)cc1)c1ccco1,66.3*,0.3,3.4,0.1,33.9,10.4
N/C(=N\OC(=O)c1ccc(Cl)c(Cl)c1)c1cccnc1,46.1,0.5,4.7,1.1,15.3,83.1*
Cc1ccc(Nc2nc(N)nc(CCl)n2)cc1,nt,nt,nt,8.2,48.0,93.2*
CC(=O)Nc1ccc(NC2=Nc3ccccc3N3C2=Nc2c(c(C)nn2-c2ccccc2)C3c2ccccc2)cc1 (configuration not stated),-2.6,1,18.5,5.5,16.0,72.4*
CCN1/C(=C/C(C)=C/c2sc3ccccc3[n+]2CC)Sc2ccccc21,41.8,0.6,95.9*,0.9,47.3,50.4*
SMILES,FLuc inh counter,FLuc act counter,STAT3 blocker,HSP90 inh,PPC-1+TRAIL kill,C8 TRAIL sens
Cc1cc(SCC(=O)N2c3ccccc3NC(=O)CC2C)nc2ccccc12 (configuration not stated),nt,nt,nt,nt,nt,-17.1
Clc1ccc(-c2nc(-c3cnccn3)no2)cc1,nt,nt,nt,-5.2,25.3,52.8*
CS/C(N)=N/N=C/c1cc(C)ccc1O,nt,nt,nt,6.8,39.4,64.4*
CN(C)/C=C/C(=O)/C=C/c1ccc(Cl)cc1,49.4,0.5,8.5,-1.6,26.4,10.3
O=C(NCCC(F)(F)F)C1Cc2c(-c3ccc(Cl)cc3)ccnc2O1 (configuration not stated),nt,nt,nt,nt,nt,8.3
O=C(CNc1ccc2ccccc2c1)NNC1=NCCC1,-4.1,1,18.2,9.1,-1.2,4.3
O=C(CNc1n[nH]c(=O)[nH]c1=O)N/N=C/C=C/c1ccccc1,nt,nt,nt,3.2,-19.2,-9.1
C=CCn1c2ccccc2c(=O)c2cc(C#CC[C@@H](C)O)ccc21,nt,nt,nt,nt,nt,52.5*
COc1cc(CCC(N)c2cccc(O)c2)cc(OC)c1OC (configuration not stated),nt,nt,nt,nt,nt,-4.6

# Source: PubChem
